The full list was thinned out, with hits kept by preference.
Biofilm kill mix: mixture kills Candida albicans biofilm cells | 120,000 compounds, 0.02% hits | inhibition, % at 7.6 µM | AID 1242 | C. albicans biofilm persisters + clotrimazole, fluorescence viability; primary screen in compound mixtures of four per well;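 also: compounds exposed to preformed 24 h biofilms for 48 h; 0% = untreated biofilm control and 100% = clotrimazole plus chlorhexidine kill blank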
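Test system: C. albicans biofilms. Buffer or medium: RPMI/MOPS medium, pH 7.0. Timing: 48 h compound exposure at 37 °C. Technique: Alamar Blue fluorescence. Evaluation: percent inhibition of biofilm viability.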
ABCB1 inh: blocks JC-1 efflux by human ABCB1 transporter | P08183 | CCRF-Adr cells, flow cytometry | inhibition, % at 6.6 µM | 190,000 compounds, 0.067% hits; in the data active = inhibition above about 40%;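 also: 0% = vehicle and 100% = reference inhibitor; higher value means more JC-1 retained so stronger ABCB1 efflux block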
ABCG2 block: blocks JC-1 efflux by human ABCG2 transporter. Q9UNQ0. IgMXP3 cells, flow cytometry. inhibition, % at 6.6 µM. 190,000 compounds, 0.1% hits. AID 1325;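 active = inhibition above 80%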;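 also: 0% = DMSO and 100% = nicardipine control wells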
Target sequence (Q9UNQ0 whole entry, looked up): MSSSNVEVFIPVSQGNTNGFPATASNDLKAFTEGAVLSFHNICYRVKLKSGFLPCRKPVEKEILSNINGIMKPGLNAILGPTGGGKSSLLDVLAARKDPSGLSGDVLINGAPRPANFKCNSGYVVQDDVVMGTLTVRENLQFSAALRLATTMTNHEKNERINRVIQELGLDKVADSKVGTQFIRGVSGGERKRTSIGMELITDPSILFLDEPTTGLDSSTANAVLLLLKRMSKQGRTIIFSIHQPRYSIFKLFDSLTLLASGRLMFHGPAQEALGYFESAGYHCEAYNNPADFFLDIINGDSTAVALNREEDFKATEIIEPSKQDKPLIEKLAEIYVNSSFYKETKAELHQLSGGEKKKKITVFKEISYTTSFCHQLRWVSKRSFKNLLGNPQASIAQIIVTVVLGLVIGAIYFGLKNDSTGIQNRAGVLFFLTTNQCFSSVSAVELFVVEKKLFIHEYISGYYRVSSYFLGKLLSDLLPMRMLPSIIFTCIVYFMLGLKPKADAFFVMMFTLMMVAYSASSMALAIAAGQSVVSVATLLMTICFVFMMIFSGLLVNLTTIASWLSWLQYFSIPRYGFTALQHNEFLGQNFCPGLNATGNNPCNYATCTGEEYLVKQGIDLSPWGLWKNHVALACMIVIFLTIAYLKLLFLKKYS
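Test system: IgMXP3 (ABCG2) plus far-red-tagged CCRF-Adr (ABCB1) cells / Amount: 3 million cells/mL in well / Reagent: JC-1 transporter substrate / Timing: 10 min compound exposure, 25 °C / Signal: flow cytometry, 530 nm JC-1 signal / Read-out: percent efflux inhibition, scaled nicardipine 100% to DMSO 0% / Benchmarks: nicardipine as high control, DMSO as low control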
TRPML3 ag: agonists of human TRPML3 channel; HEK293 TRPML3-YFP, Fluo-8 calcium fluorescence; 100% = the carbachol control signal; activation, % at 3 µM; 220,000 compounds, 0.29% hits;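 active = activation above its plate's cutoff, the mean activation of the plate's test wells plus 3 SD, cut at about 12% in these data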;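 also: 0% = DMSO only wells and 100% = carbachol wells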
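Test system – HEK293 line with stable expression of human TRPML3-YFP channel · Control set – carbachol 87 µM final as high control (100%), DMSO as low control (0%) · Signal – Fluo-8 calcium dye fluorescence, ex 470-495, em 515-575 nm · Incubation – 1-h 37 °C dye load, 5-s basal, 120-s post-compound reads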
zfTRPN1 agonist: activates the zebrafish TRPN1 channel; AID 1424; HEK293 zebrafish TRPN1-YFP, Fluo-8 calcium fluorescence; 100% = response to 87 µM carbachol; activation, % at 3 µM; 220,000 compounds, 0.18% hits;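 active = activation above its plate's cutoff, the mean activation of test wells on that plate plus 3 SD, cut at about 19% in these data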;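 also: 0% = DMSO alone and 100% = 87 µM carbachol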
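Assay system: Zebrafish TRPN1-YFP in HEK293 cells | Incubation: Dye loading 1 h at 37 °C, then 30 min room temperature | Measured by: Kinetic Fluo-8 fluorescence, ex 470-495, em 515-575 nm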
ROMK primary: modulates human ROMK potassium channel activity; AID 1918; B-score at 10 µM; 130,000 compounds, 2% hits; Tet-inducible ROMK, thallium flux fluorescence; actives lie on both sides; P48048;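 active = signal ratio slope over the read window, or its plate-corrected B-score, at least 3 SD from the plate mean, either direction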;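 also: B-score of the F/F0 ratio slope over 7 to 12 s after thallium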
ROMK retest: confirmation of human ROMK potassium channel modulators. shares compounds with ROMK primary. ROMK thallium flux, fluorescence ratio; active compounds read low. 3,000 compounds, 54% hits. normalized thallium flux (F/F0 slope) at 10 µM;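 active = Flux at 10 µM at least 3 SD below or above vehicle control mean in one or both replicates; inconclusive = no clear call, values can overlap the other calls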
Active calls of the source: *; ? = inconclusive; / = no result given.

SMILES | Biofilm kill mix | ABCB1 inh | ABCG2 block | TRPML3 ag | zfTRPN1 agonist | ROMK primary | ROMK retest
O=C(NCc1n[nH]c(=S)n1-c1cccc(Cl)c1)c1ccc(S(=O)(=O)N2CCCC2)cc1 | / | -0.8 | -2.2 | 0.1 | 1.3 | / | /
O=C(NCCCN1CCOCC1)c1ccc(CSc2ccc(Cl)cc2)cc1 | 5.8 | 0.3 | 0.3 | 0.6 | 0.4 | -2.26 | /
COC(=O)c1ccccc1NC(=O)CNc1cc(Cl)ccc1N1CCOCC1 | / | 2.4 | 32.5 | 0.2 | 0.2 | / | /
Cc1noc(C)c1COC(=O)c1cc(C)n(-c2ccccc2)c1C | / | 1.3 | 2.7 | -0.6 | -0.5 | / | 0.0883
O=S(=O)(c1cccs1)N1CN(C2CCCCC2)c2nc3ccccc3nc21 | 9.2 | / | / | 0.6 | 1.1 | / | /
CCn1cc(S(=O)(=O)N2CCN(Cc3ccc(F)cc3)CC2)cn1 | -3.5 | 1.6 | 11.6 | 0.1 | 0.1 | -23.4* | 0.0835
COc1ccc(C2=NOC(C(=O)Nc3cccnc3)C2)cc1OC (centres undefined) | 10.6 | / | / | -0.4 | 0.6 | / | /
Cc1[nH][nH]c(=O)c1C(c1ccc(O)c([N+](=O)[O-])c1)c1c(C)[nH][nH]c1=O | 6.4 | 1.2 | 28.6 | 0.2 | 0.5 | / | 0.0774
CC(C)Cn1cc(F)c(=O)n(CC(C)C)c1=O | 11.0 | 0.2 | 0.6 | 1.0 | -0.4 | 0.841 | /
C/C(=N/NC(=O)C1CCN(S(=O)(=O)c2ccc(C)cc2)CC1)c1cccc([N+](=O)[O-])c1 | 11.7 | 1.0 | 16.8 | 0.9 | -0.7 | -2.47* | 0.076
O=C(NCc1cccs1)C(=O)NCC(c1ccco1)N1CCN(c2ccccc2F)CC1 (centres undefined) | 19.2 | 1.7 | 4.1 | 0.1 | -0.6 | 0.121 | /
COC(=O)C1=C(C)N=C2SC(C#N)=C(N)N2C1c1ccc(OC)cc1 (centres undefined) | / | 1.1 | 3.8 | 0.3 | -0.1 | 0.0042 | /
CCOC(=O)c1c(CSC(=N)N)n(-c2ccc(Br)cc2)c2cc(Br)c(OC(C)=O)cc12 | 18.4 | 1.4 | 5.8 | 1.2 | 2.1 | -5.21* | 0.0451*
N#C/C(=C/c1ccc(N2CCCCCC2)o1)c1ccc(F)cc1 | / | 0.3 | 1.7 | 0.3 | 0.0 | / | /
CC(C)c1ccc(OCC(=O)N(c2ccccn2)C2CCCCC2)cc1 | 7.6 | 2.1 | 7.6 | 1.5 | -0.2 | -2.58* | 0.0551*
N#C/C(=C/c1ccc(N2CCCCCC2)o1)c1cccc(F)c1 | / | 9.4 | 12.9 | -1.2 | 0.5 | -2.9* | 0.0571*
O=[N+]([O-])c1ccc(S(=O)(=O)N2CCN(Cc3c[nH]c4ccccc34)CC2)cc1 | / | 0.8 | 3.2 | 1.4 | 0.0 | -2.7* | 0.0565*
CCN(CC)c1ccc(/C=C2\CCC(/C=N/NC(=O)c3ccc(=O)n(C)c3)=C2N2CCOCC2)cc1 | 6.8 | 0.3 | 0.4 | 2.3 | 4.7 | / | 0.0534*
CCOC(=O)C1=C(Cc2ccc(C)cc2)C(=O)c2ccccc2C1=O | / | 1.3 | 1.3 | 0.4 | 1.6 | -5.08* | 0.0542*
COc1ccc(OC)c(NC(=O)CSc2ncccc2C(=O)O)c1 | / | 0.5 | 1.1 | 0.3 | -0.4 | 0.362 | /
CC(C)CCNC(=O)c1csc2c1CCCCC2 | 15.7 | 0.1 | 18.3 | -0.5 | -1.0 | -0.576 | /
COC(=O)N/N=C(\C)c1ccc(Br)cc1 | / | 1.1 | 34.1 | -0.1 | 0.2 | / | /
Clc1ccc(C[n+]2cc(-c3ccccc3)n3c2CCCCC3)c(Cl)c1 | 12.7 | 1.0 | -3.4 | 0.4 | -0.8 | / | /
CC(C)CC1(C)N=C(c2ccccc2)C(=S)N1 (centres undefined) | 18.6 | 0.1 | 0.3 | 0.1 | -0.9 | -3.18* | 0.0566*
CCOC(=O)c1ccc(-n2c(O)c(/C=N/NC(=O)C3COc4ccccc4O3)c3ccccc3c2=O)cc1 (centres undefined) | 1.3 | -1.0 | -10.9 | 0.0 | -0.9 | / | 0.0457*
